Test results published in ChEMBL document CHEMBL5244268, “Preventing Candida albicans biofilm formation using aromatic-rich piperazines” (Bioorg Med Chem, 2020).
Converted amounts (≈) assume the structure as drawn. The source made the active and inactive calls. No cut-off for these calls is given here.

Assays:
[1] = system: Candida albicans; experiment: Antibiofilm activity against Candida albicans ATCC 28366 assessed as disruption of preformed biofilm incubated for 12 hrs by crystal violet staining based absorbance spectrometry analysis; assay type: functional, organism-based
In short: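 Mature biofilms grown 36 to 48 h in Sabouraud pH 7.0 without compound; medium and free cells removed, rinsed with 50 mM PBS pH 7.0, then two-fold serial dilutions in PBS added for 12 h at 37 °C. Residual biofilm stained with crystal violet, dye released in 75% ethanol, A550 read. PBS-treated biofilms as controls.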

[2] = system: Candida albicans; experiment: Antifungal activity against Candida albicans ATCC 28366 assessed as reduction in fungal growth at up to 64 ug/ml incubated for 24 hrs by plate count determination; assay type: functional, organism-based; settings: dose <= 64.0 µg/ml
[3] = system: Candida albicans; experiment: Antibiofilm activity against Candida albicans ATCC 28366 assessed as inhibition of biofilm formation at 0.5 to 32 ug/ml incubated for 24 to 48 hrs by crystal violet staining based absorbance spectrometry analysis; assay type: functional, organism-based; settings: dose 0.5-32 µg/ml, time 24-48 hrs
In short: (§1)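 Overnight cultures (37 °C, aerobic, Sabouraud pH 7.0) adjusted to OD660 0.2, mixed 1:1 with two-fold serial dilutions in medium and incubated at 37 °C. Biofilm stained with crystal violet, dye released in 75% ethanol, A550 read. Growth relative to compound-free wells (100%) after blank subtraction. At least two independent experiments in triplicate, t test.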

[4] = system: Candida albicans; experiment: Antifungal activity against Candida albicans ATCC 28366 assessed as inhibition of fungal growth incubated for 24 hrs by plate count determination; assay type: functional
In short: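 Biofilm-assay setup (Sabouraud pH 7.0, inoculum OD660 0.2, serial two-fold dilutions, 37 °C). […] Highest value kept when replicates differ. At least two independent experiments in triplicate.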

[5] = system: Candida albicans; experiment: Antibiofilm activity against Candida albicans ATCC 28366 assessed as inhibition of biofilm formation at 2 ug/ml incubated for 24 to 48 hrs by crystal violet staining based absorbance spectrometry analysis; assay type: functional, organism-based; settings: dose 2.0 µg/ml, time 24-48 hrs; in short: as §1
[6] = system: Candida albicans; experiment: Fungicidal activity against Candida albicans ATCC 28366 assessed as prevention of colony formation incubated for 24 hrs; assay type: functional
[7] = system: Candida albicans; experiment: Antifungal activity against Candida albicans ATCC 28366 assessed as reduction in fungal growth incubated for 24 hrs by plate count determination; assay type: functional, organism-based
[8] = system: Candida albicans; experiment: Antibiofilm activity against Candida albicans ATCC 28366 incubated for 24 to 48 hrs by crystal violet staining based absorbance spectrometry analysis; assay type: functional, organism-based; settings: time 24-48 hrs; in short: as §1
[9] = system: Candida albicans; experiment: Antibiofilm activity against Candida albicans ATCC 28366 at up to 96 ug/ml incubated for 24 to 48 hrs by crystal violet staining based absorbance spectrometry analysis; assay type: functional, organism-based; settings: dose <= 96.0 µg/ml, time 24-48 hrs; in short: as §1
[10] = system: Candida albicans; experiment: Antibiofilm activity against Candida albicans LAM-1 at 4 ug/ml incubated for 24 to 48 hrs by crystal violet staining based absorbance spectrometry analysis; assay type: functional, organism-based; settings: dose 4.0 µg/ml, time 24-48 hrs; in short: as §1
[11] = system: Candida albicans; experiment: Antibiofilm activity against Candida albicans ATCC 28366 assessed as reduction in fungal growth at 1 to 4 ug/ml incubated for 4 hrs in spider medium by plate count determination; assay type: functional, organism-based; settings: dose 1-4 µg/ml
In short: (§2)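 After the 4 h, 37 °C morphogenesis incubation in Spider medium (YPD overnight inoculum, 50 µL into 5 mL), OD660 measured to follow fungal growth; C. albicans viability confirmed by plate count.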

[12] = system: Candida albicans; experiment: Antibiofilm activity against Candida albicans ATCC 28366 assessed as inhibition of morphological switching at 1 ug/ml incubated for 4 hrs in YPD medium with fetal bovine serum by microscopic analysis; assay type: functional, organism-based; settings: dose 1.0 µg/ml
In short: (§3)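 Yeast-form cells grown overnight in YPD at 30 °C. 50 µL inoculated into 5 mL hypha-inducing medium (e.g., Spider: 1% nutrient broth, 1% mannitol, 0.2% K2HPO4, pH 7.2) containing two-fold dilutions, then 4 h at 37 °C. At least 100 cells per replicate counted as hypha (pseudohyphae and intermediates included) or yeast. Compound-free control for maximal conversion. At least two independent experiments in triplicate.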

[13] = system: Candida albicans; experiment: Antibiofilm activity against Candida albicans ATCC 28366 assessed as reduction in hyphae formation at 4 ug/ml incubated for 4 hrs in spider medium by microscopic analysis; assay type: functional, organism-based; settings: dose 4.0 µg/ml; in short: as §3
[14] = system: Candida albicans; experiment: Antibiofilm activity against Candida albicans ATCC 28366 assessed as short hyphae formation at 2 ug/ml incubated for 4 hrs in spider medium by microscopic analysis; assay type: functional, organism-based; settings: dose 2.0 µg/ml; in short: as §3
[15] = system: Candida albicans; experiment: Antibiofilm activity against Candida albicans ATCC 28366 assessed as inhibition of filamentation at 2 ug/ml incubated for 4 hrs in Lee's medium by microscopic analysis; assay type: functional, organism-based; settings: dose 2.0 µg/ml; in short: as §3
[16] = system: Candida albicans; experiment: Antibiofilm activity against Candida albicans ATCC 28366 assessed as reduction in filamentation by measuring joint hyphae cell elongation at 1 ug/ml incubated for 4 hrs in spider medium by microscopic analysis; assay type: functional, organism-based; settings: dose 1.0 µg/ml; in short: as §3
[17] = system: Candida albicans; experiment: Antibiofilm activity against Candida albicans ATCC 28366 assessed as inhibition of nitrogen deprivation induced morphological switching at 1 to 4 ug/ml incubated for 4 hrs in SLAD media by microscopic analysis; assay type: functional, organism-based; settings: dose 1-4 µg/ml; in short: as §3
[18] = system: Candida albicans; experiment: Antibiofilm activity against Candida albicans ATCC 28366 assessed as small subpopulation of hyphae formation at 2 ug/ml incubated for 4 hrs in spider medium by microscopic analysis; assay type: functional, organism-based; settings: dose 2.0 µg/ml; in short: as §3
[19] = system: Candida albicans; experiment: Antibiofilm activity against Candida albicans ATCC 28366 assessed as inhibition of morphogenesis at 1 to 4 ug/ml incubated for 4 hrs in spider medium by microscopic analysis; assay type: functional, organism-based; settings: dose 1-4 µg/ml; in short: as §3
[20] = Cytotoxicity against human B11 cells assessed as reduction in cell viability at 96 ug/ml incubated for 2 hrs by MTT assay; assay type: toxicity, cell-based; settings: b11, 2 h, dose 96 µg/ml
In short: (§4)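 B11 human oral epithelial cells in K-SFM with bovine pituitary extract and EGF, grown to confluence (1 × 10⁵ cells/well, 37 °C, 5% CO2). Treated with two-fold dilutions from 96 to 1.5 µg/mL for 2 or 24 h, then MTT viability read. Triplicate, mean ± SD.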

[21] = system: Candida albicans; experiment: Antibiofilm activity against Candida albicans ATCC 28366 assessed as inhibition of N-acetylglucosamine induced morphological switching at 1 to 4 ug/ml incubated for 4 hrs by microscopic analysis; assay type: functional, organism-based; settings: dose 1-4 µg/ml; in short: as §3
[22] = system: Candida albicans; experiment: Antibiofilm activity against Candida albicans LAM-1 assessed as reduction in fungal growth at 1 to 4 ug/ml incubated for 4 hrs in spider medium by plate count determination; assay type: functional, organism-based; settings: dose 1-4 µg/ml; in short: as §2
[23] = system: Candida albicans; experiment: Antibiofilm activity against Candida albicans ATCC 28366 at 1 ug/ml incubated for 24 to 48 hrs by crystal violet staining based absorbance spectrometry analysis; assay type: functional, organism-based; settings: dose 1.0 µg/ml, time 24-48 hrs; in short: as §1
[24] = Cytotoxicity against human B11 cells assessed as reduction in cell viability at >=24 ug/ml incubated for 24 hrs by MTT assay; assay type: toxicity, cell-based; settings: b11, 24 h, dose > 24 µg/ml; in short: as §4
[25] = system: Candida albicans; experiment: Antibiofilm activity against FITC labeled Candida albicans ATCC 28366 in human GMSM-K cells assessed as reduction in fungal adherence to cells incubated for 4 hrs by fluorescence microscopic analysis; assay type: functional, organism-based; settings: dose 6-48 µg/ml
In short: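 Confluent GMSM-K monolayers (DMEM, 10% FBS) pre-incubated 30 min with two-fold dilutions in DMEM (37 °C, 5% CO2). FITC-labelled yeast (0.03 mg/mL FITC in 0.5 M NaHCO3 pH 8, 30 min, 37 °C) added at MOI 10³ for 4 h. After PBS washes, fluorescence read (ex 495/em 525 nm) as % of compound-free wells. Two independent experiments in triplicate.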

[26] = system: Candida albicans; experiment: Antibiofilm activity against Candida albicans ATCC 28366 at 48 ug/ml incubated for 24 to 48 hrs by crystal violet staining based absorbance spectrometry analysis; assay type: functional, organism-based; settings: dose 48.0 µg/ml, time 24-48 hrs; in short: as §1

MIC [4] | Compound | Activity [1] | Activity [2] | inhibition [3] | Activity [7] | Activity [8] | also measured
– | c1ccc(COc2ccc(C[C@H]3CN[C@H](Cc4ccccc4)CN3)cc2)cc1 | inactive | inactive | Active | – | – | –
24 µg/mL (≈ 50.1 µM) | c1ccc(COc2ccc(C[C@@H]3CN[C@H](Cc4ccc(OCc5ccccc5)cc4)CN3)cc2)cc1 | inactive | – | – | – | – | inhibition [5]: Active; MFC [6]: 24 µg/mL (≈ 50.1 µM)
– | CN1C[C@H](Cc2ccc(OCc3ccccc3)cc2)N(C)C[C@@H]1Cc1ccc(OCc2ccccc2)cc1 | – | – | – | inactive | inactive | –
– | CN1C[C@H](Cc2ccccc2)N(C)C[C@H]1Cc1ccccc1 | – | – | – | – | – | Activity [9]: inactive
– | c1ccc(C[C@H]2CN[C@H](Cc3ccccc3)CN2)cc1 | inactive | – | – | – | – | Activity [9]: inactive
– | Oc1ccc(C[C@H]2CN[C@@H](Cc3ccccc3)CN2)cc1 | inactive | – | – | inactive | inactive | –
> 128 µg/mL | c1ccc(COc2ccc(C[C@@H]3CN[C@@H](Cc4ccccc4)CN3)cc2)cc1 | inactive | inactive | Active | – | – | –
– | Oc1ccc(C[C@H]2CN[C@@H](Cc3ccc(O)cc3)CN2)cc1 | inactive | – | – | inactive | inactive | –
96 µg/mL (≈ 258 µM) | c1ccc(COc2ccc(C[C@H]3CN[C@@H](Cc4ccccc4)CN3)cc2)cc1 | inactive | inactive | Active | – | – | Activity [10]: Active; Activity [11]: inactive; inhibition [12]: Active; Activity [13]: Active; Activity [14]: Active; inhibition [15]: Active; Activity [16]: inactive; inhibition [17]: inactive; Activity [18]: Active; inhibition [19]: Active; Activity [20]: Toxic; inhibition [21]: inactive; Activity [22]: inactive; Activity [23]: Active; Activity [24]: Toxic; Activity [25]: Dose-Dependent Effect
> 128 µg/mL | c1ccc(COc2ccc(C[C@H]3CN[C@H](Cc4ccc(OCc5ccccc5)cc4)CN3)cc2)cc1 | inactive | – | – | – | – | Activity [26]: Active
